In ChEMBL document CHEMBL4152184, “NB 06: From a simple lysosomotropic aSMase inhibitor to tools for elucidating the role of lysosomes in signaling apoptosis and LPS-induced inflammation” (Eur J Med Chem, 2018):

Experiments:
Assay type in all cases: functional
MONO-MAC-6 [1] = assay: Upregulation of IFNA13 mRNA expression level in LPS-stimulated human MONO-MAC-6 cells preincubated for 30 mins followed by LPS stimulation measured after 1 hr by qRT-PCR analysis relative to control
MONO-MAC-6 [2] = assay: Upregulation of CXCL3 mRNA expression level in LPS-stimulated human MONO-MAC-6 cells at 5 uM preincubated for 30 mins followed by LPS stimulation measured after 4 hrs by oligonucleotide array hybridization assay (reference value: 13.52)
MONO-MAC-6 [3] = assay: Downregulation of CXCL3 mRNA expression level in human MONO-MAC-6 cells at 5 uM incubated for 30 mins measured after 6 hrs by oligonucleotide array hybridization assay relative to control
Method in brief: (§1)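 Total RNA was isolated, transcribed and labeled with DY-647 dye, then co-hybridized with DY-548-labeled cDNA from untreated cells on an inflammation oligonucleotide chip (780 gene probes). Differential expression >1.5 was taken as significant.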

MONO-MAC-6 [4] = assay: Downregulation of CCL4 mRNA expression level in human MONO-MAC-6 cells at 5 uM incubated for 30 mins measured after 4 hrs by oligonucleotide array hybridization assay relative to control; method in brief: as §1
MONO-MAC-6 [5] = assay: Upregulation of CCL4 mRNA expression level in LPS-stimulated human MONO-MAC-6 cells at 5 uM preincubated for 30 mins followed by LPS stimulation measured after 6 hrs by oligonucleotide array hybridization assay (reference value: 6.37)
MONO-MAC-6 [6] = assay: Upregulation of CCL20 mRNA expression level in LPS-stimulated human MONO-MAC-6 cells at 5 uM preincubated for 30 mins followed by LPS stimulation measured after 2 hrs by oligonucleotide array hybridization assay (reference value: 2.87)
MONO-MAC-6 [7] = assay: Downregulation of CCL20 mRNA expression level in human MONO-MAC-6 cells at 5 uM incubated for 30 mins measured after 4 hrs by oligonucleotide array hybridization assay relative to control; method in brief: as §1
MONO-MAC-6 [8] = assay: Downregulation of PTX3 mRNA expression level in LPS-stimulated human MONO-MAC-6 cells at 5 uM preincubated for 30 mins followed by LPS stimulation measured after 1 hr by oligonucleotide array hybridization assay (reference value: 1.10); method in brief: as §1
MONO-MAC-6 [9] = assay: Downregulation of PTX3 mRNA expression level in human MONO-MAC-6 cells at 5 uM incubated for 30 mins measured after 4 hrs by oligonucleotide array hybridization assay relative to control; method in brief: as §1
MONO-MAC-6 [10] = assay: Downregulation of PTX3 mRNA expression level in LPS-stimulated human MONO-MAC-6 cells at 5 uM preincubated for 30 mins followed by LPS stimulation measured after 6 hrs by oligonucleotide array hybridization assay (reference value: 3.18); method in brief: as §1
MONO-MAC-6 [11] = assay: Downregulation of PTX3 mRNA expression level in human MONO-MAC-6 cells at 5 uM incubated for 30 mins measured after 6 hrs by oligonucleotide array hybridization assay relative to control; method in brief: as §1
MONO-MAC-6 [12] = assay: Upregulation of CXCL10 mRNA expression level in LPS-stimulated human MONO-MAC-6 cells at 5 uM preincubated for 30 mins followed by LPS stimulation measured after 4 hrs by oligonucleotide array hybridization assay (reference value: 3.07)
MONO-MAC-6 [13] = assay: Upregulation of CXCL10 mRNA expression level in LPS-stimulated human MONO-MAC-6 cells at 5 uM preincubated for 30 mins followed by LPS stimulation measured after 6 hrs by oligonucleotide array hybridization assay (reference value: 1.57)
MONO-MAC-6 [14] = assay: Upregulation of CXCL2 mRNA expression level in LPS-stimulated human MONO-MAC-6 cells at 5 uM preincubated for 30 mins followed by LPS stimulation measured after 4 hrs by oligonucleotide array hybridization assay (reference value: 13.17)
MONO-MAC-6 [15] = assay: Upregulation of PTGS2 mRNA expression level in human MONO-MAC-6 cells at 5 uM incubated for 30 mins measured after 2 hrs by oligonucleotide array hybridization assay relative to control
MONO-MAC-6 [16] = assay: Upregulation of ICAM1 mRNA expression level in human MONO-MAC-6 cells at 5 uM incubated for 30 mins measured after 1 hr by oligonucleotide array hybridization assay relative to control
MONO-MAC-6 [17] = assay: Upregulation of ICAM1 mRNA expression level in LPS-stimulated human MONO-MAC-6 cells at 5 uM preincubated for 30 mins followed by LPS stimulation measured after 4 hrs by oligonucleotide array hybridization assay (reference value: 2.88)
MONO-MAC-6 [18] = assay: Upregulation of CXCL2 mRNA expression level in LPS-stimulated human MONO-MAC-6 cells at 5 uM preincubated for 30 mins followed by LPS stimulation measured after 4 hrs by qRT-PCR method (reference value: 16.41)
MONO-MAC-6 [19] = assay: Downregulation of CXCL2 mRNA expression level in human MONO-MAC-6 cells at 5 uM incubated for 30 mins measured after 4 hrs by qRT-PCR method relative to control
MONO-MAC-6 [20] = assay: Downregulation of CXCL2 mRNA expression level in LPS-stimulated human MONO-MAC-6 cells at 5 uM preincubated for 30 mins followed by LPS stimulation measured after 6 hrs by qRT-PCR method (reference value: 5.22)
MONO-MAC-6 [21] = assay: Downregulation of CXCL2 mRNA expression level in human MONO-MAC-6 cells at 5 uM incubated for 30 mins measured after 6 hrs by qRT-PCR method relative to control
MONO-MAC-6 [22] = assay: Downregulation of IL-6 mRNA expression level in LPS-stimulated human MONO-MAC-6 cells at 5 uM preincubated for 30 mins followed by LPS stimulation measured after 1 hr by qRT-PCR method (reference value: 1)
MONO-MAC-6 [23] = assay: Upregulation of IL-6 mRNA expression level in LPS-stimulated human MONO-MAC-6 cells at 5 uM preincubated for 30 mins followed by LPS stimulation measured after 2 hrs by qRT-PCR method (reference value: […])
MONO-MAC-6 [24] = assay: Downregulation of IL-6 mRNA expression level in human MONO-MAC-6 cells at 5 uM incubated for 30 mins measured after 2 hrs by qRT-PCR method relative to control
MONO-MAC-6 [25] = assay: Downregulation of IL-6 mRNA expression level in LPS-stimulated human MONO-MAC-6 cells at 5 uM preincubated for 30 mins followed by LPS stimulation measured after 6 hrs by qRT-PCR method (reference value: 5.09)
MONO-MAC-6 [26] = assay: Downregulation of TNFalpha mRNA expression level in human MONO-MAC-6 cells at 5 uM incubated for 30 mins measured after 1 hr by qRT-PCR method relative to control
MONO-MAC-6 [27] = assay: Upregulation of TNFalpha mRNA expression level in LPS-stimulated human MONO-MAC-6 cells at 5 uM preincubated for 30 mins followed by LPS stimulation measured after 2 hrs by qRT-PCR method (reference value: 3.10)
MONO-MAC-6 [28] = assay: Upregulation of TNFalpha mRNA expression level in LPS-stimulated human MONO-MAC-6 cells at 5 uM preincubated for 30 mins followed by LPS stimulation measured after 4 hrs by qRT-PCR method (reference value: 4.32)

COc1ccc(CCN(C)CCCn2c3ccccc3c3ccccc32)cc1
fold change (FC) (MONO-MAC-6 [1]): 41.95
fold change (FC) (MONO-MAC-6 [2]): 8.83
fold change (FC) (MONO-MAC-6 [3]): 4.67
fold change (FC) (MONO-MAC-6 [4]): 1.55
fold change (FC) (MONO-MAC-6 [5]): 1.16
fold change (FC) (MONO-MAC-6 [6]): 2.7
fold change (FC) (MONO-MAC-6 [7]): 1.4
fold change (FC) (MONO-MAC-6 [8]): 1.02
fold change (FC) (MONO-MAC-6 [9]): 1.93
fold change (FC) (MONO-MAC-6 [10]): 1.05
fold change (FC) (MONO-MAC-6 [11]): 3.91
fold change (FC) (MONO-MAC-6 [12]): 1.01
fold change (FC) (MONO-MAC-6 [13]): 1.12
fold change (FC) (MONO-MAC-6 [14]): 5.82
fold change (FC) (MONO-MAC-6 [15]): 2.08
fold change (FC) (MONO-MAC-6 [16]): 1.1
fold change (FC) (MONO-MAC-6 [17]): 1.31
fold change (FC) (MONO-MAC-6 [18]): 8.28
fold change (FC) (MONO-MAC-6 [19]): 1.845
fold change (FC) (MONO-MAC-6 [20]): 1.01
fold change (FC) (MONO-MAC-6 [21]): 4.71
fold change (FC) (MONO-MAC-6 [22]): 1.17
fold change (FC) (MONO-MAC-6 [23]): 6.12
fold change (FC) (MONO-MAC-6 [24]): 2.15
fold change (FC) (MONO-MAC-6 [25]): 1.1
fold change (FC) (MONO-MAC-6 [26]): 1.83
fold change (FC) (MONO-MAC-6 [27]): 1.34
fold change (FC) (MONO-MAC-6 [28]): 1.37
